Assay [1] can be described thus: In vitro concentration of compound required to inhibit LPS-induced B cell proliferation to 50% in BALB/c mice. The format is functional, cell-based. As to conditions: Mus musculus. The essentials: (§1)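 Fresh spleen cells from male BALB/c mice (7–9 weeks); 5 × 10^5 cells per well in RPMI 1640 with 10% FBS, penicillin/streptomycin, 37 °C, 5% CO2, 48 h, with test compounds at varied concentrations. Stimulated with 5 µg/mL ConA (T cells) or 10 µg/mL LPS (B cells). Proliferation read as [3H]thymidine uptake over an 8 h pulse (20 kBq/well), scintillation counting. IC50 is the concentration that inhibits proliferation to 50% of control.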

Assay [2] has as its system T-cell. As to the kind of experiment: In vitro concentration of compound required to inhibit ConA-induced T cell proliferation to 50% in BALB/c mice. The format is functional, cell-based. Particulars: Mus musculus. The procedure, abridged:
as §1

The species named for assay [3] is Mus musculus. The experiment in a line: In vitro concentration of compound required to reduced spleen cell viability to 50% in BALB/c mice. The format is functional. The procedure, abridged:
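Male BALB/c mouse spleen cells (7–9 weeks), erythrocytes lysed with ammonium chloride, 5 × 10^5 cells per well in RPMI 1640/10% FBS with antibiotics. Exposed to a range of compound concentrations for 48 h at 37 °C, 5% CO2. MTT (5 mg/mL stock) added for the final 5 h, then SDS/DMF lysis buffer (pH 7.2) for 6–7 h. Absorbance read at 570 nm; CC50 is the concentration reducing viability to 50%.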

The species named for assay [4] is Mus musculus. As to the kind of experiment: Ratio of concentration that reduced cell viability to inhibitory concentration for LPS-induced B cell proliferation. Format: functional.
The species entered for assay [5] is Mus musculus. The experiment in a line: Ratio of concentration that reduced cell viability to inhibitory concentration for ConA-induced T cell proliferation. The format is functional.

pIC50: −log10 of the molar value. Bounds are passed on as bounds.

Our source for the IC50, CC50 and Selectivity index values is ChEMBL document CHEMBL1140316, “Synthesis and immunosuppressive activity of new artemisinin derivatives. 1. [12(beta or alpha)-Dihydroartemisininoxy]phen(ox)yl aliphatic acids and esters” (J Med Chem, 2005).

On to `CCOC(=O)CNC(=O)c1ccc(O[C@H]2O[C@@H]3O[C@]4(C)CC[C@H]5[C@H](C)CC[C@@H]([C@H]2C)[C@@]35OO4)cc1`, for which the figures for the pIC50 in assay [1] and in assay [2] were 7.27 and 5.60, respectively. This molecule came in with a CC50 in assay [3] of 130 µM. The Selectivity index in assay [4] is reported as 2421; in assay [5] it was 51.

Consider `CCOC(=O)C(C)Oc1cccc(OC2OC3OC4(C)CC[C@H]5[C@H](C)CC[C@@H]([C@H]2C)[C@@]35OO4)c1` (single isomer, unassigned), for which the pIC50 in assay [1] was 6.46; in assay [2], 5.76. For the same molecule, the midpoint of cytotoxicity in assay [3], the CC50, lay at 1.36 µM. Also, the Selectivity index came out at 4 in assay [4] and 1 in assay [5].

`C/C=C/C[C@@H](C)[C@@H](O)[C@H]1C(=O)N[C@@H](CC)C(=O)N(C)CC(=O)N(C)[C@@H](CC(C)C)C(=O)N[C@@H](C(C)C)C(=O)N(C)[C@@H](CC(C)C)C(=O)N[C@@H](C)C(=O)N[C@H](C)C(=O)N(C)[C@@H](CC(C)C)C(=O)N(C)[C@@H](CC(C)C)C(=O)N(C)[C@@H](C(C)C)C(=O)N1C` [CYCLOSPORINE]: the Selectivity index in assay [4] is on record as 7; in assay [5], 963.

For `C[C@H]1[C@@H](Oc2ccc(OCC(=O)OCCN(C)C)cc2)O[C@@H]2OC3(C)CC[C@H]4[C@H](C)CC[C@@H]1[C@@]24OO3` (single isomer, unassigned), the pIC50 in assay [1] was 7.30; in assay [2], 5.71. This molecule also registered a CC50 in assay [3] of 2.08 µM. Besides, the Selectivity index was 42 in assay [4] and 1 in assay [5].

For `C[C@H]1[C@@H](Oc2cccc(OC(=O)CCC(=O)O)c2)O[C@@H]2O[C@]3(C)CCC4[C@H](C)CC[C@@H]1[C@]42OO3` (some centres not stated), the negative-log IC50 (pIC50) in assay [1] was 6.58; in assay [2], 6.49. Besides, in assay [3], half-maximal cytotoxicity (CC50) was put at 52.7 µM. In addition, the values for the Selectivity index in assay [4] and in assay [5] were 199 and 161, respectively.

As for `COC(=O)Cc1ccc(O[C@H]2O[C@@H]3OC4(C)CCC5[C@H](C)CC[C@@H]([C@H]2C)[C@]53OO4)cc1` (single isomer, unassigned), the pIC50 in assay [1] was 6.75; in assay [2], 6.15. For the same molecule, the CC50 in assay [3] is 8 µM. Besides, the Selectivity index in assay [4] is reported as 45; in assay [5] it was 11.

As for `CCOC(=O)C(C)Oc1ccc(OC2O[C@@H]3OC4(C)CCC5[C@H](C)CC[C@@H]([C@H]2C)[C@]53OO4)cc1` (single isomer, unassigned), the results for the pIC50 in assay [1] and in assay [2] were 6.07 and 6.59, respectively. Moreover, the CC50 in assay [3] is above 100 µM. The Selectivity index in assay [4] was above 118; in assay [5] it was above 385.

Regarding `COC(=O)COc1ccc(O[C@H]2OC3OC4(C)CC[C@H]5[C@H](C)CC[C@@H]([C@H]2C)[C@@]35OO4)cc1` (single isomer, unassigned), the pIC50 is 8.14 in assay [1] and 6.61 in assay [2]. Further, the CC50 in assay [3] amounted to 207 µM. Besides, the Selectivity index came out at 28473 in assay [4] and 848 in assay [5].

Consider `COC(=O)C(C)c1ccc(O[C@H]2O[C@@H]3OC4(C)CC[C@H]5[C@H](C)CC[C@@H]([C@H]2C)[C@@]35OO4)cc1` (single isomer, unassigned), for which the pIC50 in assay [1] was 6.11; in assay [2] it was 7.86. Besides, the midpoint of cytotoxicity in assay [3], the CC50, lay at 6.53 µM. For the same molecule, the Selectivity index came to 8 in assay [4] and 477 in assay [5].

Consider `CCOC(=O)C(C)Oc1cccc(O[C@H]2O[C@@H]3OC4(C)CC[C@H]5[C@H](C)CC[C@@H]([C@H]2C)[C@@]35OO4)c1` (single isomer, unassigned), for which the figures for the pIC50 in assay [1] and in assay [2] were 6.25 and 5.44, respectively. For the same molecule, in assay [3], the CC50 was found to be 2.99 µM. Further, the Selectivity index was determined as 5 in assay [4] and 1 in assay [5].

With `CC(C(=O)O)c1ccc(O[C@H]2O[C@@H]3OC4(C)CCC5[C@H](C)CC[C@@H]([C@H]2C)[C@]53OO4)cc1` (single isomer, unassigned), the pIC50 in assay [1] is 5.07; in assay [2] it was 5.44. The CC50 in assay [3] was found to be 59.6 µM. The figures for the Selectivity index in assay [4] and in assay [5] were 7 and 17, respectively.

As to `C[C@H]1[C@H](OC(=O)CCC(=O)O)O[C@@H]2O[C@@]3(C)CC[C@H]4[C@H](C)CC[C@@H]1[C@@]24OO3` [ARTESUNATE], the pIC50 is 6.00 in assay [1] and 5.34 in assay [2]. This molecule had a CC50 in assay [3] of 32.9 µM. In addition, the Selectivity index was 33 in assay [4] and 7 in assay [5].

As for `COc1ccccc1OC(=O)C(C)Oc1ccc(O[C@H]2O[C@@H]3OC4(C)CC[C@H]5[C@H](C)CC[C@@H]([C@H]2C)[C@@]35OO4)cc1` (single isomer, unassigned), the pIC50 was 6.57 in assay [1] and 5.63 in assay [2]. This molecule also showed a CC50 in assay [3] of 39.1 µM. The Selectivity index in assay [4] came out at 145; in assay [5], 17.

Consider `COC(=O)CCc1ccc(O[C@H]2O[C@@H]3OC4(C)CC[C@H]5[C@H](C)CC[C@@H]([C@H]2C)[C@@]35OO4)cc1` (single isomer, unassigned), for which the pIC50 is 7.75 in assay [1] and 6.86 in assay [2]. Further, the CC50 in assay [3] is 41.7 µM. Further, the Selectivity index in assay [4] came out at 2343; in assay [5], 302.

`CC(Oc1ccc(OC2O[C@@H]3OC4(C)CC[C@H]5[C@H](C)CC[C@@H]([C@H]2C)[C@@]35OO4)cc1)C(=O)O` (single isomer, unassigned): the pIC50 is 6.07 in assay [1] and 5.14 in assay [2]. For the same molecule, the CC50 in assay [3] is above 100 µM. For the same molecule, the Selectivity index in assay [4] is above 116; in assay [5], above 14.

On to `C[C@H]1[C@@H](Oc2ccc(CCC(=O)O)cc2)O[C@@H]2OC3(C)CC[C@H]4[C@H](C)CC[C@@H]1[C@@]24OO3` (single isomer, unassigned), for which the pIC50 in assay [1] was 6.97; in assay [2] it was 5.40. For the same molecule, the CC50 in assay [3] was 10.4 µM. In addition, the Selectivity index was 97 in assay [4] and 3 in assay [5].

Turning to `CC(Oc1cccc(OC2O[C@@H]3O[C@]4(C)CC[C@H]5[C@H](C)CC[C@@H]([C@H]2C)[C@@]35OO4)c1)C(=O)O` (some centres not stated), the pIC50 was 6.13 in assay [1] and 5.07 in assay [2]. Also, it took 35.1 µM to reach half-maximal cytotoxicity in assay [3] (CC50). The Selectivity index stood at 47 in assay [4] and 4 in assay [5].

As to `C[C@@H]1CC[C@H]2[C@@H](C)C(=O)O[C@@H]3O[C@@]4(C)CC[C@@H]1[C@]32OO4` [ARTEMISININ], the pIC50 in assay [1] is 5.05; in assay [2], 5.35. Further, in assay [3], the CC50 was determined as 28.3 µM. Further, the Selectivity index in assay [4] was found to be 3; in assay [5], 6.

In the case of `COc1ccccc1OC(=O)C(C)Oc1cccc(O[C@H]2O[C@@H]3OC4(C)CC[C@H]5[C@H](C)CC[C@@H]([C@H]2C)[C@@]35OO4)c1` (single isomer, unassigned), the pIC50 in assay [1] was 6.24; in assay [2] it was 5.39. The molecule also displayed a CC50 in assay [3] of 2.99 µM. The Selectivity index in assay [4] stood at 5; in assay [5], 1.

For `C[C@H]1[C@@H](Oc2ccc(OCC(=O)O)cc2)OC2OC3(C)CCC4[C@H](C)CC[C@@H]1[C@@]24OO3` (single isomer, unassigned), the pIC50 in assay [1] was 5.22; in assay [2], 5.27. The molecule further displayed a CC50 in assay [3] of 354 µM. Besides, the Selectivity index in assay [4] came to 59; in assay [5] it was 66.

For the molecule `CC(Oc1cccc(O[C@@H]2OC3OC4(C)CCC5[C@H](C)CC[C@@H]([C@H]2C)[C@@]35OO4)c1)C(=O)O` (single isomer, unassigned), the pIC50 in assay [1] was 5.98; in assay [2], 5.12. Moreover, it took 5.54 µM to reach half-maximal cytotoxicity in assay [3] (CC50). The Selectivity index in assay [4] came to 5; in assay [5] it was 1.

For `C[C@H]1[C@@H](Oc2ccc(CC(=O)O)cc2)O[C@@H]2O[C@]3(C)CCC4[C@H](C)CC[C@@H]1[C@]42OO3` (some centres not stated), the pIC50 was 4.99 in assay [1] and 4.93 in assay [2]. This molecule had a CC50 in assay [3] above 100 µM. In addition, the Selectivity index in assay [4] is above 10; in assay [5], above 9.

Take `CO[C@H]1O[C@@H]2O[C@@]3(C)CC[C@H]4[C@H](C)CC[C@@H]([C@H]1C)[C@@]24OO3` [ARTEMETHER]: the pIC50 is 5.75 in assay [1] and 5.42 in assay [2]. In assay [3], this molecule showed a CC50 of 86 µM. The results for the Selectivity index in assay [4] and in assay [5] were 48 and 23, respectively.

As usually defined, the pIC50 is −log10 of the IC50, conventionally taken in molar units. Higher therefore signals a low IC50. In general, CC50 refers to the concentration that lowers cell viability or growth by half. Lower therefore signals harm at low concentration.
